Measured values collected from several papers.
Protocols differ between the studies behind these lines.
PIK3C2B: Phosphatidylinositol 4-phosphate 3-kinase C2 domain-containing subunit beta (PIK3C2B, Homo sapiens, UniProt O00750)
Nectin-4: Nectin-4 (Homo sapiens, UniProt Q96NY8)

SMILES	target	assay	setting	Kd
O=c1ccn([C@@H]2O[C@H](CO)[C@@H](O)[C@H]2O)c(=O)[nH]1	UCK1 (Homo sapiens, UniProt Q9HA47)	binding, fluorescence	–	56.4 nM
NC(=O)c1ncn([C@@H]2O[C@H](COP(=O)(O)O)[C@@H](O)[C@H]2O)c1N	Adenylosuccinate lyase (ADSL, Homo sapiens, UniProt P30566, R303C)	binding, ITC	–	122000 nM
C=CC(=O)N1CCC(C(=O)NCC(=O)N2CCN(c3nc(-c4cnc(N)nc4C(F)F)nc(N4CCOCC4)n3)CC2)CC1	PIK3C2B	binding, competition with immobilised ligand	–	81 nM
O=C(CCCCCCC(=O)Nc1ccc([C@H]2O[C@@H](CSc3nc(-c4ccccc4)c(-c4ccccc4)o3)C[C@@H](c3ccc(CO)cc3)O2)cc1)NO	Histone deacetylase 2 (HDAC2, Homo sapiens, UniProt Q92769)	cell-free assay	–	> 30200 nM
Cc1cc2nc3c(=O)[nH]c(=O)nc-3n(C[C@H](O)[C@H](O)[C@H](O)COP(=O)(O)OP(=O)(O)OC[C@H]3O[C@@H](n4cnc5c(N)ncnc54)[C@H](O)[C@@H]3O)c2cc1C	Heterogeneous nuclear ribonucleoprotein U-like protein 1 (HNRNPUL1, Homo sapiens, UniProt Q9BUJ2)	binding	lysate	11 nM
CCCC[C@@H]1NC(=O)[C@H](Cc2ccc(O)cc2)NC(=O)[C@@H]2CCCN2C(=O)[C@H](CCC(=O)O)NC(=O)[C@H](C)NC(=O)[C@H](Cc2ccccc2)NC(=O)[C@@H]2CSCCC(=O)N3CN(CN(C3)C(=O)CCSC[C@H](NC(C)=O)C(=O)N[C@@H](CC(C)(C)C)C(=O)N3CCC[C@H]3C(=O)N[C@@H](CCC(=O)O)C(=O)N[C@H](CCCCNC(=O)CCc3cn(CCOCCOCCOCCN(CCOCCOCCOCCC(=O)N[C@H]4CSCCC(=O)N5CN6CN(C5)C(=O)CCSC[C@H](NC(=O)[C@@H](CC(=O)O)NC(=O)[C@H](Cc5cccc7ccccc57)NC(=O)[C@@H]5CCCN5C4=O)C(=O)N[C@@H](CCSC)C(=O)N[C@@H](CCCCNC(=N)N)C(=O)N[C@@H](CC(=O)O)C(=O)N[C@@H](Cc4c[nH]c5ccccc45)C(=O)N[C@@H](CO)C(=O)N[C@@H]([C@@H](C)O)C(=O)N4CCC[C@H]4C(=O)N4C[C@H](O)C[C@H]4C(=O)N[C@@H](Cc4c[nH]c5ccccc45)C(=O)N[C@H](C(N)=O)CSCCC6=O)CCOCCOCCOCCn4cc(CCC(=O)NCCCC[C@H]5NC(=O)[C@H](CCC(=O)O)NC(=O)[C@@H]6CCCN6C(=O)[C@H](CC(C)(C)C)NC(=O)[C@@H](NC(C)=O)CSCCC(=O)N6CN7CN(C6)C(=O)CCSC[C@H](NC(=O)[C@H](Cc6ccc(O)cc6)NC(=O)[C@@H]6CCCN6C5=O)C(=O)N[C@@H](Cc5ccccc5)C(=O)N[C@@H](C)C(=O)N[C@@H](CCC(=O)O)C(=O)N5CCC[C@H]5C(=O)N[C@@H](Cc5ccc(O)cc5)C(=O)N[C@@H](CCCC)C(=O)N[C@H](C(N)=O)CSCCC7=O)nn4)nn3)C(=O)N3CCC[C@H]3C(=O)N[C@@H](Cc3ccc(O)cc3)C(=O)N2)C(=O)CCSC[C@@H](C(N)=O)NC1=O	Nectin-4	binding, SPR	–	2.7 nM
Cc1nc(NC(=O)N2CCC[C@H]2C(N)=O)sc1-c1ccnc(C(C)(C)C(F)(F)F)c1	PIK3C2B	binding, competition with immobilised ligand	–	315 nM
CC(=O)N[C@H](C(=O)N1C[C@H](O)C[C@H]1C(=O)NCc1ccc(-c2scnc2C)cc1)C(C)(C)SCCCCCCNC(=O)C[C@@H]1N=C(c2ccc(Cl)cc2)c2c(sc(C)c2C)-n2c(C)nnc21	Bromodomain-containing protein 3, BD2 (BRD3, Homo sapiens, UniProt Q15059)	binding, ITC	–	39 nM
CCCC[C@@H]1NC(=O)[C@H](Cc2ccc(O)cc2)NC(=O)[C@@H]2CCCN2C(=O)[C@H](CC(=O)O)NC(=O)[C@H](C)NC(=O)[C@H](Cc2ccccc2)NC(=O)[C@@H]2CSCCC(=O)N3CN(CN(C3)C(=O)CCSC[C@@H](C(=O)N[C@@H](CNC(=O)Cn3cc(CCC(=O)NCCC(=O)N(C)CC(=O)N(C)CC(=O)N(C)CC(=O)N(C)CC(=O)N(C)CC(=O)N(C)CC(=O)N(C)CC(=O)N(C)CC(=O)N(C)CC(=O)N(C)CC(=O)N[C@H]4CSCCC(=O)N5CN6CN(C5)C(=O)CCSC[C@H](NC(=O)[C@@H](CC(=O)O)NC(=O)[C@H](Cc5cccc7ccccc57)NC(=O)[C@@H]5CCCN5C4=O)C(=O)N[C@@H](CCSC)C(=O)N[C@@H](CCCCNC(=N)N)C(=O)N[C@@H](CC(=O)O)C(=O)N[C@@H](Cc4c[nH]c5ccccc45)C(=O)N[C@@H](CO)C(=O)N[C@@H]([C@@H](C)O)C(=O)N4CCC[C@H]4C(=O)N4C[C@H](O)C[C@H]4C(=O)N[C@@H](Cc4c[nH]c5ccccc45)C(=O)N[C@H](C(N)=O)CSCCC6=O)nn3)C(N)=O)NC1=O)C(=O)CCSC[C@H](NC(C)=O)C(=O)N[C@@H](CC(C)(C)C)C(=O)N1CCC[C@H]1C(=O)N[C@@H](CCC(=O)O)C(=O)N[C@H](C)C(=O)N1CCC[C@H]1C(=O)N[C@@H](Cc1ccc(O)cc1)C(=O)N2	Nectin-4	binding, SPR	–	2.6 nM
